Screens deposited in PubChem BioAssay by several laboratories.
APJ antagonist = APJ receptor antagonism; P35414; hit rate 0.32% among 330,000; CHO-K1 APJ beta-arrestin complementation, luminescence; inhibition, % at 20 µM; AID 2521;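 active = inhibition above about 40% at 20 µM, limit read from the data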;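 also: cells challenged with 10 nM apelin-13 agonist together with compound; plate controls were apelin-13 plus DMSO wells for no effect and DMSO wells lacking apelin-13 for full effect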
APJ ag = agonists of human APJ apelin receptor. P35414. CHO-K1 APJ PathHunter beta-arrestin, luminescence; 0% DMSO wells, 100% apelin. activation, % at 20 µM. hit rate 0.11% among 330,000. AID 2520;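 active = activation more than six SD over the plate average, tested at 20 µM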;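 also: 0% = DMSO alone and 100% = apelin-13 at 10 nM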
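Material: CHO-K1 APJ beta-arrestin complementation cell line; Input: cell density 1000 per well; Incubation: compound stimulation 90 min at 25 °C, detection 60 min; Signal: luminescence from split beta-galactosidase complementation, Galacton Star/Emerald II substrate; Controls: DMSO-only wells as negative, 10 nM Apelin-13 as positive control.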
hiPSC survival = hiPSC single-cell survival enhancement; ATPlite luminescence; 100% = ROCK inhibitor wells, 0% = DMSO; hit rate 0.044% among 360,000; AID 602274; survival enhancement, % at 20 µM; in the data active = survival enhancement above about 18%;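 also: cells exposed to compounds for 16 hours before the ATP read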
CCR6 antagonist = CCR6 (human) receptor antagonism; CHO-K1 CCR6 PathHunter beta-arrestin, luminescence, CCL20-stimulated; hit rate 0.49% among 340,000; AID 493098; P51684; inhibition, % at 20 µM;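 active = compounds whose inhibition of the agonist-driven luminescence signal at 20 µM reaches about 50%, limit read from the data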;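 also: cells stimulated with CCL20 at 14 nM final; plate controls were DMSO with CCL20 for no effect and DMSO without agonist for full effect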
CXCR6 inh = CXCR6 (human) receptor inhibition; CHO-K1 PathHunter CXCR6 beta-arrestin, luminescence; O00574; AID 602244; inhibition, % at 20 µM; hit rate 0.36% among 360,000; in the data active = inhibition above about 34%, passing the limit was not always enough;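 also: antagonist mode with CXCL16 agonist at 10 nM final; 0% = 10 nM CXCL16 with DMSO and 100% = unstimulated wells without agonist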
DAGLB inhibitor = diacylglycerol lipase beta (human) inhibition; hit rate 0.059% among 340,000; inhibition, % at 5.17 µM; AID 504411; HEK293T DAGLB membrane lysate, EnzChek fluorogenic substrate; Q8NCG7; in the data active = inhibition above about 34%;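 also: 0% = enzyme with vehicle and 100% = wells lacking enzyme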
Target sequence (Q8NCG7 whole entry, looked up): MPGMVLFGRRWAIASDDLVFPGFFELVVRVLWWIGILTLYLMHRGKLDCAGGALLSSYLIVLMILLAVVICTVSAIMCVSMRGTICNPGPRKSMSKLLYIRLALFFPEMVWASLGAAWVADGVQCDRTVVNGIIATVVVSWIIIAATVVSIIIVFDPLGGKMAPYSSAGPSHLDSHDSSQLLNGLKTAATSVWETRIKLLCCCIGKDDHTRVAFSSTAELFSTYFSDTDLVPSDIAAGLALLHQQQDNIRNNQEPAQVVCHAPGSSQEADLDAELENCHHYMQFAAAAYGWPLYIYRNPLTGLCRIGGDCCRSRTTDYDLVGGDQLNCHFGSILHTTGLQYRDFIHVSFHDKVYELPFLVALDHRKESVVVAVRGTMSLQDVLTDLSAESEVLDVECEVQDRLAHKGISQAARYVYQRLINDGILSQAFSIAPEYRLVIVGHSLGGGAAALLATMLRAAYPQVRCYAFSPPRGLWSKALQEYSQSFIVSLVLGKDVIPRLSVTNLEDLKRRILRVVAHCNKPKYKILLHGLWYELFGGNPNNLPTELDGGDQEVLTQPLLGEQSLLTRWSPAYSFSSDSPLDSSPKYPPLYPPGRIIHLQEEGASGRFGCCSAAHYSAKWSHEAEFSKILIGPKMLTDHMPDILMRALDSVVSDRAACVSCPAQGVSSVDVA
The depositor's hits bear a star; . = no result shown. Hits are enriched below; roughly 0.86% of the tested compounds scored in any of these assays.

SMILES	APJ antagonist	APJ ag	hiPSC survival	CCR6 antagonist	CXCR6 inh	DAGLB inhibitor
CCC/C=N/Nc1nc2ccccc2s1	-4.6	-3.2	-1.9	-2.9	3.2	-1.0
CC1(C)C(=O)C=CC(=O)C(C)(C)C(=O)C=CC(=O)C(C)(C)C2=CC=C(O2)C(C)(C)C(=O)C=CC1=O	.	.	-3.4	54.6*	4.1	-0.1
O=C1OC(c2ccc(F)cc2)=C/C1=C\c1ccc([N+](=O)[O-])o1	-9.9	0.1	.	.	.	.
COc1ccccc1NC(=O)CCn1c(=O)c2cccn2c2ccccc21	10.5	2.9	-0.6	7.3	12.3	-5.8
COc1cc(Cl)ccc1OCc1cc(C(=O)N2CCCC(OC)C2)no1 (stereo not drawn)	-0.5	-1.8	0.1	-1.7	0.9	-1.5
CC(C)=CCN1CCN(CCC2=C(C)CCCC2(C)C)CC1CCO (stereo not drawn)	17.8	-2.8	-2.7	14.6	-23.4	-4.0
CCOC(=O)N=Nc1c2ccccc2c2nc3no[nH]c3nc12	12.7	-3.6	-0.8	46.2	35.5*	.
CCOC(=O)c1ccc(-c2ccc3oc(-c4ccsc4)cc(=O)c3c2)cc1F	-2.4	-0.6	2.7	-4.3	-1.3	0.6
CCOC(=O)N=Nc1c(O)n(CC(=O)OC)c2ccccc12	1.8	-2.4	3.5	11.6	-1.9	1.0
O=C(NN=Cc1cc([N+](=O)[O-])ccc1O)c1cccc2ccccc12	.	.	1.0	49.2	14.8	15.4
O=C(c1ccccc1)c1cc(Cl)ccc1N1C(=O)C=CC1=O	.	.	-2.8	106.2*	61.3*	1.2
COc1ccccc1-c1cc(C(F)(F)F)nc(S(=O)(=O)CCCC(=O)NCc2ccc(F)cc2)n1	8.3	-0.1	0.1	23.5	40.5*	-1.3
O=C(OCC(=O)c1ccccc1Br)c1ccccn1	2.2	-5.4	-4.2	-5.2	1.5	0.5
NS(=O)(=O)c1cnccc1NCCc1ccccc1	-5.4	-3.8	-0.1	2.6	4.3	.
Cc1ccc(CNC(=O)c2nnn(CC(=O)Nc3cc(C)cc(C)c3)c2N)cc1	29.5	0.1	0.5	13.9	-1.1	4.0
Cn1c(=O)c(=O)n(C)c2cc([N+](=O)[O-])c([N+](=O)[O-])cc21	-29.8	2.9	2.9	-12.8	-23.8	-4.2
CSc1ncccc1C(=O)Nc1cccc(S(=O)(=O)N(C)c2ccccc2)c1	-18.0	-2.2	0.2	18.3	8.5	0.2
O=C1C(Cl)=C(Nc2ccccc2)C(=O)c2ccccc21	.	.	0.2	53.1*	35.7	5.3
CCn1cc(C=C2C(=O)c3ccccc3C2=O)c2ccccc21	.	.	3.1	50.9*	7.3	0.1
OC(CNCCc1ccc(C(F)(F)F)cc1)COC(c1ccccc1)c1ccccc1 (stereo not drawn)	-27.3	-0.6	-0.3	60.0*	31.6	-7.2
CC1=CC(=O)C(Sc2ccc(C)cc2)=CC1=O	.	.	-2.6	.	92.1*	-2.2
C[N+](C)(CC#Cc1ccccc1)CC(=O)c1ccc(Cl)cc1	42.1*	-8.0	0.8	20.5	7.7	-0.6
CCOC(=O)C1CCCN(c2cc(NCCCO)c([N+](=O)[O-])c3nonc23)C1 (stereo not drawn)	17.9	-3.1	.	.	.	.
CC1CC(C)CN(CCC(=O)Nc2ccc(Br)cc2)C1 (stereo not drawn)	-1.1	-1.0	-0.9	7.7	-10.2	-2.2
Cc1ccc(-n2nc(C)c3c(C)c(CCC(=O)Nc4ccc(CN5CCCC5)cc4)c(C)nc32)cc1	-4.3	-0.3	-0.4	52.5*	-9.9	2.5
S=C(NCCCN1CCOCC1)Nc1ccc(Cl)cc1	-24.3	-2.0	-2.2	7.1	74.5*	0.1
COc1ccc2c(c1)c(=O)oc1c(C)c(OCc3cc(C(=O)O)oc3C)ccc12	-2.6	-1.0	-1.0	55.7*	0.7	-0.9
CCCCC1(CO)C(=O)N(c2ccccc2)N(c2ccccc2)C1=O	-4.9	-4.9	0.0	6.8	7.0	-1.6
CC(Oc1ccccc1)C(=O)Nc1nc(-c2ccncc2)cs1 (stereo not drawn)	-18.2	-2.0	25.1*	1.4	-13.1	-1.2
COc1cc(OC)c(-c2c3cc(O)c(=O)cc-3oc3cc(O)c(O)cc23)cc1OC	29.5	-5.9	-2.0	64.3*	32.0	-81.8
